Read-outs that look alike come from different tables or passages of the source.
Assays:
[1] = test system: human colon cancer HT-29 cells; conditions: read-out: antiproliferative IC50, HT-29 cells; ref Bonnet et al., 2014; cited from earlier work
[2] = test system: murine leukemia P-388 cells; conditions: read-out: antiproliferative IC50, P-388 cells; ref Bonnet et al., 2014; cited from earlier work
[3] = test system: human prostate cancer PC-3 cells; conditions: read-out: antiproliferative IC50, PC-3 cells; ref Bonnet et al., 2014; cited from earlier work
K562 cells = experiment: MTT cytotoxicity assay in K562 cells; format: cell-based; conditions: read-out: K562- IC50
Summary of the method: (§1)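 Cells were grown in suspension in RPMI 1640 with 10% FBS and penicillin/streptomycin/amphotericin B at 37 °C under 5% CO2. They were seeded at ~5×10^3 cells/well, kept overnight, then exposed to test compounds diluted in DMSO for 48 h. Cells were pelleted (300 g, 4 °C, 5 min) and washed twice in phosphate buffer. MTT (5 mg/ml stock) was added for 4 h at 37 °C, formazan dissolved in DMSO, and A570 read. Triplicate; IC50 given as mean±SD.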

CEM cells = experiment: MTT cytotoxicity assay in CEM cells; format: cell-based; conditions: read-out: CEM- IC50, 48 h, Mean±SD, n=3
Summary of the method: as §1

HDAC1 = HDAC1 (Homo sapiens, UniProt Q13547); experiment: HDAC enzyme activity assay, HDAC1; format: biochemical
Sequence of HDAC1 (Q13547 whole entry, species assumed): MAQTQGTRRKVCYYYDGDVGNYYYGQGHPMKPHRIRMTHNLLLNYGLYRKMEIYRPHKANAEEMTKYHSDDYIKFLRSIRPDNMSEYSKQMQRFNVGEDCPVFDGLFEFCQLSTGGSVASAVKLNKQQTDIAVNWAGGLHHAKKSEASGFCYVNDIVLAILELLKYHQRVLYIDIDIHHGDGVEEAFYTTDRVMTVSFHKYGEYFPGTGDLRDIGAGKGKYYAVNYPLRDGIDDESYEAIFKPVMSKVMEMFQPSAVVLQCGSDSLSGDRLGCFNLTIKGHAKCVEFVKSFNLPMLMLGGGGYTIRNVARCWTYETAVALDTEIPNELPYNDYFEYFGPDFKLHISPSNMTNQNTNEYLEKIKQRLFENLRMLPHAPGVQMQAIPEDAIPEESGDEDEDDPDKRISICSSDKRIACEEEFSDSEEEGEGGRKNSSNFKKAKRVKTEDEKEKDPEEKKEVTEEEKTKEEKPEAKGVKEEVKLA

HDAC4 = HDAC4 (Homo sapiens, UniProt P56524); experiment: HDAC enzyme activity assay, HDAC4; format: biochemical
Sequence of HDAC4 (P56524 655-1084 limits assumed): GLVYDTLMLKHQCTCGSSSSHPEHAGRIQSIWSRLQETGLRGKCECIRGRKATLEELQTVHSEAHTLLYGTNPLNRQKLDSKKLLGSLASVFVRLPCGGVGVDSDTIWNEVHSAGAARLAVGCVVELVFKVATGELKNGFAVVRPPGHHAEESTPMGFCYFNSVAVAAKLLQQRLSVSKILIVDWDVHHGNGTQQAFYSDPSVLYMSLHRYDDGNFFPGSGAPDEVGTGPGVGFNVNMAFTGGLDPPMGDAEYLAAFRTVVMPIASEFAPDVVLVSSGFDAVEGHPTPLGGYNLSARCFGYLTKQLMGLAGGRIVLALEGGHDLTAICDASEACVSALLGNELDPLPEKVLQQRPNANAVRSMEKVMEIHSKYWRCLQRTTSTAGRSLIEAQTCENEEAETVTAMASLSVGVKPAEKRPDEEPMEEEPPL
Summary of the method: (§2)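 Enzymes were recombinant: HDAC8, and the codon-optimised human HDAC4 catalytic domain (pET14b). Serial inhibitor dilutions in 25 mM Tris-HCl, 75 mM KCl, 0.001% Pluronic F-127, pH 8.0 were pre-incubated with enzyme for 1 h at 30 °C. Reaction ran 60 min at 30 °C with 20 μM Boc-Lys(trifluoroacetyl)-AMC and was stopped with 1.7 μM SATFMK. Trypsin (0.4 mg/ml) released AMC; fluorescence read at Ex 350/Em 450 nm. Triplicate; IC50 from dose-response curves.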

HDAC6 = molecular target: T1, HDAC6 (Homo sapiens, UniProt Q9UBN7); experiment: HDAC enzyme activity assay, HDAC6; format: biochemical
T1 sequence (Q9UBN7 1-1215): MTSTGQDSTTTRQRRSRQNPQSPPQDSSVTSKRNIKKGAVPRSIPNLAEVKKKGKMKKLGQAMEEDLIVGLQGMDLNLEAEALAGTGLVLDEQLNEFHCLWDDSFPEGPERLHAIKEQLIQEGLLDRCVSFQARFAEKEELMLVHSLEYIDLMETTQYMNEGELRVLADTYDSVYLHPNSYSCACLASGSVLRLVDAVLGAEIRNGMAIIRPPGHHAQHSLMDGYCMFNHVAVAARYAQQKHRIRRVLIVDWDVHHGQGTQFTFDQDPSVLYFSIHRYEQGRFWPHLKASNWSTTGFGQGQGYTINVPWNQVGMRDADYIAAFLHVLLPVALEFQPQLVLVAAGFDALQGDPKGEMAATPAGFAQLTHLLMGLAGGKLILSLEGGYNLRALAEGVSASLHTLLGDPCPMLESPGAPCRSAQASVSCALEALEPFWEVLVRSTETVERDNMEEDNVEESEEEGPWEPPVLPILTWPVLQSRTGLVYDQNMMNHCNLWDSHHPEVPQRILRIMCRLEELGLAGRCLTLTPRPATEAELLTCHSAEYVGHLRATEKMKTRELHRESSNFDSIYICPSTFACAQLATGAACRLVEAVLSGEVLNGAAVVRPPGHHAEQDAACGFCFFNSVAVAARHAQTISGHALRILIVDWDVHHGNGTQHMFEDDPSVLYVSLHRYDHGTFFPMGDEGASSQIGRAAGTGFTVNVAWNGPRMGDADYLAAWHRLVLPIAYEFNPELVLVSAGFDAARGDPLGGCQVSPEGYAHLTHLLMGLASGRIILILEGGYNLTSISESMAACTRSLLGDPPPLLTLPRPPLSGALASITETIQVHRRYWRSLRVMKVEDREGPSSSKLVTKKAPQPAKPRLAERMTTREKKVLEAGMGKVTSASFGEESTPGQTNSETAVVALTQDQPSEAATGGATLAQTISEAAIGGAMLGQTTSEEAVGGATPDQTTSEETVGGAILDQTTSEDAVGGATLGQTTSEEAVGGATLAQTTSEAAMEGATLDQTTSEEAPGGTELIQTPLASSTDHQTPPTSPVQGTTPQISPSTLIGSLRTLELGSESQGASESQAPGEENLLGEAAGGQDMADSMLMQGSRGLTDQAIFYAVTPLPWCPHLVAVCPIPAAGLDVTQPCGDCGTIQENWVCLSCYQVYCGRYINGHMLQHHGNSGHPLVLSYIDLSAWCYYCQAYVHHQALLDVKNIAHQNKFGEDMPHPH

HDAC8 = molecular target: T2, HDAC8 (Homo sapiens, UniProt Q9BY41); experiment: HDAC enzyme activity assay, HDAC8; format: biochemical; conditions: for HDAC-8 relative enzyme activity: primary screening at 50 μM
T2 sequence (Q9BY41 1-377): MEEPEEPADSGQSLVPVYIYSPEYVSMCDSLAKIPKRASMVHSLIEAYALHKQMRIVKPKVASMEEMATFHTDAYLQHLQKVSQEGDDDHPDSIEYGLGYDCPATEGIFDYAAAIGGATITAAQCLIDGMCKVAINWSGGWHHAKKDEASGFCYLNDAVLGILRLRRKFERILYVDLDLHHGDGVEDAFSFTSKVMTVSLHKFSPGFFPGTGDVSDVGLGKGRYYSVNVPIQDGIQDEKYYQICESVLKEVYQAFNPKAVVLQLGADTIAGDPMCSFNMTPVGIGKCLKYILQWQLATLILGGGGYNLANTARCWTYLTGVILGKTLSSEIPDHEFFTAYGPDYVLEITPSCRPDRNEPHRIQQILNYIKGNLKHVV
Summary of the method: as §2

[4] = read-out: HDAC1 IC50, Means ±SD, n=3
[5] = read-out: HDAC4 IC50, Means ±SD, n=3
[6] = read-out: HDAC6 IC50, Means ±SD, n=3
[7] = read-out: HDAC8 IC50, Means ±SD, n=3

| Structure (SMILES) | IC50 (HDAC1; [4]) [µM] | IC50 (HDAC4; [5]) [µM] | IC50 (HDAC6; [6]) [µM] | HDAC-8 relative enzyme activity (HDAC8) [%] | IC50 (HDAC8; [7]) [µM] | IC50 (HDAC1) [µM] | IC50 (HDAC4) [µM] | IC50 (HDAC6) [µM] | IC50 (HDAC8) [µM] | IC50 [1] [µM] | IC50 [2] [µM] | IC50 [3] [µM] | IC50 (K562 cells; MTT, 48 h, Mean±SD, n=3) [µM] | IC50 (CEM cells) [µM] | IC50 (K562 cells; Homo sapiens, K562, 48 h) [µM] |
| --- | --- | --- | --- | --- | --- | --- | --- | --- | --- | --- | --- | --- | --- | --- | --- |
| O=C1C[C@@H]2/C(=C(O)\C=C\c3ccccc3)C(=O)C=C[C@@H]2O1 [(+)-Cryptocaryone] |  |  |  |  |  |  |  |  |  | 0.32 | 0.04 | 1.6 |  |  |  |
| O=C(CN1C(=O)SC(=Cc2ccc(Br)cc2)C1=O)Nc1ccc(Cl)cc1C(F)(F)F [Compound G1, 2-[5-(4-Bromobenzylidene)-2,4-dioxo-thiazolidin-3-yl]-N-(4-chloro-2-trifluromethylphenyl) acetamide] | > 50 | > 50 | 16 ± 2 | < 50 | 20 ± 3 |  |  |  |  |  |  |  | 24 ± 0.58 | 25.1 ± 1.84 |  |
| Cc1ccc(C=C2SC(=O)N(CC(=O)Nc3ccc(Cl)cc3C(F)(F)F)C2=O)cc1C [Compound G3, N-(4-Chloro-2-trifluoromethylphenyl)-2-[5-(3,4-dimethylbenzylidene)-2,4-dioxothiazolidin-3-yl] acetamide] | > 50 | > 50 | 17 ± 2 | < 50 | 16 ± 2 |  |  |  |  |  |  |  | 26.4 ± 3.07 | 25.9 ± 2.95 |  |

Continued, in another order:

| IC50 (HDAC1; [4]) [µM] | IC50 (HDAC4; [5]) [µM] | IC50 (HDAC6; [6]) [µM] | HDAC-8 relative enzyme activity (HDAC8) [%] | IC50 (HDAC8; [7]) [µM] | IC50 (HDAC1) [µM] | IC50 (HDAC4) [µM] | IC50 (HDAC6) [µM] | IC50 (HDAC8) [µM] | Structure (SMILES) | IC50 [1] [µM] | IC50 [2] [µM] | IC50 [3] [µM] | IC50 (K562 cells; MTT, 48 h, Mean±SD, n=3) [µM] | IC50 (CEM cells) [µM] | IC50 (K562 cells; Homo sapiens, K562, 48 h) [µM] |
| --- | --- | --- | --- | --- | --- | --- | --- | --- | --- | --- | --- | --- | --- | --- | --- |
|  |  |  | < 50 |  | 31 ± 1.1 | > 50 | 14 ± 3 | 18 ± 2 | Cc1ccc(C=C2SC(=O)N(CC(=O)Nc3ccc(Cl)cc3C(F)(F)F)C2=O)cc1 [Compound G11, N-(4-Chloro-2-trifluoromethylphenyl)-2-[5-(4-methylbenzylidene)-2,4-dioxothiazolidin-3-yl]acetamide] |  |  |  |  |  | 34.6 ± 3.57 |
|  |  |  | < 50 |  | > 50 | > 50 | 42 | 11 ± 1 | O=C(CN1C(=O)SC(=Cc2ccccc2)C1=O)Nc1ccc(Cl)cc1C(F)(F)F [Compound G13, 2-[5-Benzylidene-2,4-dioxothiazolidin-3-yl]-N-(4-chloro-2-trifluoromethylphenyl)acetamide] |  |  |  |  |  | 41.7 ± 3.9 |
